Bioassay records (PubChem BioAssay)
Most compounds without a hit are left out; they make up all but 2.5% or so of the library.
SIAE primary = human SIAE inhibition, primary screen. Q9HAT2. inhibition, % at 9.66 µM. SIAE FP-Rh probe binding, fluorescence polarization. actives 0.69% (n = 370,000). AID 1053197;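 active = inhibition above a cutoff: mean of compounds within the control limits plus 3 SD of those, cut at about 17% in these data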
HTRA1 inhibitor = HTRA1 (human) protease inhibition; recombinant HTRA1, FP-rhodamine activity-based probe, fluorescence polarization; inhibition, % at 5.96 µM; actives 0.5% (n = 340,000); in the data active = inhibition above about 36%
Target sequence (Q92743 whole entry, looked up): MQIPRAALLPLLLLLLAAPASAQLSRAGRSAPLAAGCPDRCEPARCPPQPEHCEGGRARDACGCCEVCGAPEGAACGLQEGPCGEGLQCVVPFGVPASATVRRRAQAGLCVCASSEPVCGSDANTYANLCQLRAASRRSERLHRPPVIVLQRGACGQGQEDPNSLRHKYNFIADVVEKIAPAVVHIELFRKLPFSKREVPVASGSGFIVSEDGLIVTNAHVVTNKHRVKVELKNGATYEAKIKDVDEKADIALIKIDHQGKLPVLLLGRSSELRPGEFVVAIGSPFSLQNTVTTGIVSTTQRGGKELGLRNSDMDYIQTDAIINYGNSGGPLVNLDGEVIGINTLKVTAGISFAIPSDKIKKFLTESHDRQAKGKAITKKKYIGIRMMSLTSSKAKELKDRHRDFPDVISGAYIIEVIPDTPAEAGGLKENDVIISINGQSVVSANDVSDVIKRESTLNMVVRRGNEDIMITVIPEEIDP
TCR CD3 inh = blocks the human TCR-CD3 interaction; inhibition, % at 9.4 µM; TAMRA-labeled TCR probe fluorescence, biochemical; actives 0.37% (n = 360,000); in the data active = inhibition above about 19%;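 note: recombinant mutant TCR 2C K166C tagged with TAMRA read by polarization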
ABHD4 inh = ABHD4 (mouse) inhibition, primary FP screen; Q8VD66; purified mABHD4, FP-Rh probe fluorescence polarization; inhibition, % at 8.92 µM; actives 0.54% (n = 370,000);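 active = inhibition exceeding the mean over every tested compound plus 3 SD, cut at about 30% in these data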
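Assay system: wild-type mouse ABHD4 protein; compound: single nominal dose of 8.92 µM, 0.89% DMSO final; schedule: 45 min + 60 min at 25 °C; measured by: FP readout, ex 525 nm / em 598 nm; evaluation: % inhibition of FP-Rh probe binding versus controls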
rCAG RNA binder = r(CAG) repeat RNA binding | TO-PRO-1 dye displacement fluorescence | inhibition, % at 3 µM | AID 651821 | actives 1.3% (n = 370,000);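 active = inhibition above the plate cutoff, the mean of all test compounds on that plate plus 3 SD, cut at about 35% in these data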;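 note: higher means more dye released from RNA so lower well fluorescence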
mABHD4 conf = ABHD4 (mouse) inhibition, FP confirmation | actives 55% (n = 1,800) | AID 720658 | purified mABHD4, FP-Rh probe fluorescence polarization | inhibition, % at 8.92 µM | shares compounds with ABHD4 inh;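 active = mean inhibition across replicates above the hit cutoff set in the primary screen, cut at about 30% in these data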
SIAE confirm = human SIAE inhibition, confirmation; shares compounds with SIAE primary; SIAE FP-Rh activity-based probe, fluorescence polarization; inhibition, % at 9.66 µM; actives 13% (n = 2,300); AID 1117263;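 active = mean inhibition of the replicates above the hit cutoff set in the primary screen, cut at about 17% in these data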;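 note: inhibitors lower polarization as more probe stays unbound to SIAE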
Each line names hits and unclear results; the compound was inactive in the other large screens (follow-up assays come after a bar, where shown).

O=C(c1cccs1)N(CCN1CCCCC1)CC1CCCN(C2CCCC2)C1 (centres undefined)	none
Cc1cccc(NC(=S)NCCN2CCOCC2)c1	none
Nc1nc2c(ncn2COC(CO)CO)c(=O)[nH]1	none
COCCNC(=S)NCc1cccs1	none
CCC(C(=O)OCc1csc(CC(=O)Nc2ccccc2C)n1)c1ccccc1 (centres undefined)	ABHD4 inh 30 | mABHD4 conf inactive
Cc1ccc(SCC(=O)NCc2ccncc2)cc1	none
Cc1cc(C)c(S(=O)(=O)n2cnc3ccccc32)c(C)c1	none
CC(C(=O)N1CCCCCC1)N(c1ccc(Cl)cc1)S(C)(=O)=O (centres undefined)	none
N#C/C(=C/c1cc(Cl)c(O)c(Cl)c1)C(=O)N1CCCCC1	none
COC(=O)c1c(Cl)c2n3ccccc3c(C)c(-c3ccccc3)c-2c1C(=O)OC	SIAE primary 21, ABHD4 inh 44 | mABHD4 conf inactive | SIAE confirm inactive
C=CCn1c(O)c(C2=c3ccccc3=NC2=O)c2ccccc21	SIAE primary 28, ABHD4 inh 38 | mABHD4 conf 44 | SIAE confirm inactive
COc1ccc(-c2c(C#N)c(N)n(N)c(=O)c2C#N)cc1Cl	none
CCOC(=O)Cc1cc(=O)c2c(=O)n(-c3ccccc3)[nH]c2[nH]1	SIAE primary 18, ABHD4 inh 57 | mABHD4 conf inactive | SIAE confirm inactive
NC(N)=N/N=C(\N=Nc1ccccc1)c1ccc(Cl)cc1	ABHD4 inh 44 | mABHD4 conf 55
COc1ccc(CNc2nnnn2C)c(OC)c1	none
COc1ccc(CNc2ncnc3c2[nH]c2cc(OC)c(OC)cc23)cc1	SIAE primary 37, ABHD4 inh 32 | mABHD4 conf 70 | SIAE confirm 24
CC1CCN(c2ccc(C(=O)O)cc2NS(=O)(=O)c2ccccc2)CC1	ABHD4 inh 37 (no result: HTRA1 inhibitor, TCR CD3 inh) | mABHD4 conf 39
Oc1ccc(NC(=S)Nc2ccc(O)cc2)cc1	ABHD4 inh 49 | mABHD4 conf inactive
CCCNc1c(F)c(F)c2c(C)c3ccccc3nc2c1F	HTRA1 inhibitor 51, ABHD4 inh 51 | mABHD4 conf 45
C=C(C)CN(CC)c1nc(N)c2c(N)nc3c(c2c1C#N)CC(=O)N3C12CC3CC(CC(C3)C1)C2	ABHD4 inh 36 | mABHD4 conf inactive
COc1cc(CNC(=O)c2cc(-c3cc(C)cc(F)c3)n[nH]2)cc(OC)c1	none (no result: HTRA1 inhibitor)
CN(C)CCOC1(Cc2ccc(F)cc2)CCC(C(C)(C)C)CC1 (centres undefined)	none
Cc1nn(-c2ccccc2)nc1C(=O)Nc1ccc2[nH]ncc2c1	none
CCOc1cccc(-c2nnc3n2N=C(c2cc(OC)ccc2OC)CS3)c1	none
COC(=O)C1=C(C)N(Cc2cccc(C(F)(F)F)c2)C(=NCc2ccc(C(F)(F)F)cc2)NC1c1ccc(F)cc1 (centres undefined)	ABHD4 inh 35 (no result: HTRA1 inhibitor) | mABHD4 conf 44
COC(=O)c1sc(S(=O)(=O)Nc2ccc(C)cc2)c(C(=O)OC)c1C	none
O=C(CSc1nc2ccccc2c(=O)n1CCCC(=O)N1CCCC1)NCc1ccco1	none
O=C(NNc1c2ccccc2nc2ccccc12)c1ccc(O)cc1O	SIAE primary 28, ABHD4 inh 35 | mABHD4 conf 62 | SIAE confirm inactive
COc1ccc2nc(NC(=O)c3cccc(OCc4c(C)noc4C)c3)sc2c1	none
CCCCCCCCN1[C@@H](CC(=O)O)c2cc(F)ccc2S1(=O)=O	none
Cc1noc(C)c1S(=O)(=O)NC(=O)C1(C)CCN1C(=O)c1ccccc1CCc1ccccc1 (centres undefined)	none (no result: HTRA1 inhibitor)
COc1ccc(CC(=O)NNC(=S)NC(=O)c2cc(OC)c(OC)c(OC)c2)cc1	none
Cc1ccc(N2C(=O)C3CCC(C)(C2=O)C3(C)C)cc1C (centres undefined)	none
CCOC(=O)C1=C(C(=O)OCC)C2N(Cc3ccc(Br)cc3)c3ccccc3[C@@]23C[C@@H](C(=O)OC)N(S(=O)(=O)c2ccc(C(F)(F)F)cc2)C3=N1 (some centres undefined)	none (no result: HTRA1 inhibitor)
CCCCNc1ccc2c3c(cccc13)C(=O)N(CCCC)C2=O	SIAE primary 19, ABHD4 inh 52 | mABHD4 conf 68 | SIAE confirm 18
COC(=O)Cc1csc(Nc2ccc(F)c(Cl)c2)n1	SIAE primary 22, ABHD4 inh 36 | mABHD4 conf inactive | SIAE confirm inactive
CC1(Cc2cccc(F)c2)C(=O)Nc2ccc(S(=O)(=O)NC3CCCCC3)cc21 (centres undefined)	none (no result: HTRA1 inhibitor)
C(=C\c1ccccc1)/C=N/Nc1nc2ccccc2[nH]1	SIAE primary 22, ABHD4 inh 32 | mABHD4 conf 33 | SIAE confirm 18
O=C(O)c1ccc(Nc2ccc(F)c(F)c2)c([N+](=O)[O-])c1	ABHD4 inh 32 | mABHD4 conf 32
C=CCNC(=S)Nc1ccc(C)c(S(=O)(=O)N2CCCCC2)c1	none
O=C(NC(=S)Nc1cccc2c(O)cccc12)c1ccco1	SIAE primary 17, ABHD4 inh 30 | mABHD4 conf inactive | SIAE confirm inactive
Oc1cccc2c(NC(=S)Nc3ccc(SC(F)F)cc3)cccc12	SIAE primary 19, ABHD4 inh 40 | mABHD4 conf inactive | SIAE confirm inactive
COc1cccc(/C=N/NC(=O)c2cc3c(OC)ccc(OC)c3[nH]2)c1O	SIAE primary 34, ABHD4 inh 37 | mABHD4 conf 62 | SIAE confirm inactive
COCCOc1cc(COC)nc(-c2cccc(C)c2)n1	none (no result: HTRA1 inhibitor)
CCCCCCCCSC1=CC(=O)C(OC)=C(OC)C1=O	SIAE primary 21, ABHD4 inh 39 | mABHD4 conf 52 | SIAE confirm inactive
CC1(C)CC(=O)C=C(Nc2ccc(C(=O)O)c(O)c2)C1	ABHD4 inh 32 | mABHD4 conf inactive
CN(C)c1ccc(NC(=S)Nc2ccc3c(c2)c(=O)n(C)n3-c2ccc(C(C)(C)C)cc2)cc1	SIAE primary 20, ABHD4 inh 31 (no result: HTRA1 inhibitor) | mABHD4 conf 45 | SIAE confirm inactive
Cc1cccc(Nc2ccc(C(=O)O)cc2[N+](=O)[O-])c1C	ABHD4 inh 37 | mABHD4 conf 30
COc1cc2ccc(=O)oc2c(O)c1O	SIAE primary 26, ABHD4 inh 32 | mABHD4 conf inactive | SIAE confirm inactive
O=c1c2c([N+](=O)[O-])cc([N+](=O)[O-])cc2sn1Cc1ccccc1	SIAE primary 25, ABHD4 inh 32 | mABHD4 conf inactive | SIAE confirm 20
CCCCCC(=O)Nc1cc(S(=O)(=O)O)cc2cc(S(=O)(=O)O)cc(O)c12	ABHD4 inh 49, rCAG RNA binder 43 | mABHD4 conf 64
CC1CC(C)CN(C(=O)c2ccc(S(=O)(=O)N3CC(C)CC(C)C3)cc2)C1 (centres undefined)	none
CC(=O)N1c2ccccc2Oc2cc3ccccc3cc21	none
CCCCCn1nnnc1C1(C)CCCCC(=O)N1Cc1ccco1 (centres undefined)	none (no result: HTRA1 inhibitor, TCR CD3 inh)
COc1cc(C(=O)OCc2csc(CC(=O)Nc3ccccc3C)n2)ccc1OCC(C)C	ABHD4 inh 43 | mABHD4 conf inactive
Cn1c(CNc2ccccc2O)nc2ccccc21	SIAE primary 19, ABHD4 inh 31 | mABHD4 conf inactive | SIAE confirm inactive
